Experimental data: ChEMBL document CHEMBL1147379, “Antineoplastic agents, 256. Cell growth inhibitory isocarbostyrils from Hymenocallis” (1993)
Converted amounts (≈) assume the structure as drawn.

Legend:
Format in all cases: functional
SF-295 = experiment: Growth inhibition of human SF295 cells; details: read-out: pTGI (converted)
Procedure, shortened: (§1)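 NCI 60-human-tumour-cell-line primary in vitro screen. Each compound was tested eight separate times across three concentration ranges with upper limits of 10⁻⁴, 10⁻⁵ and 10⁻⁶ M. Each range used five 10-fold dilutions. GI₅₀, TGI and LC₅₀ were calculated from the concentration-response curves for each cell line, and averaged mean-graph values were constructed from them.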

SF-539 = experiment: Growth inhibition of human SF539 cells; procedure, shortened: as §1
SNB-19 = experiment: Growth inhibition of human SNB19 cells; procedure, shortened: as §1
SNB-75 = experiment: Growth inhibition of human SNB75 cells; procedure, shortened: as §1
SNB-78 = experiment: Growth inhibition of human SNB78 cells
Procedure, shortened: (§2)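 NCI 60-human-tumour-line in vitro primary screen. Each compound tested eight separate times over three concentration ranges (upper limits 10⁻⁴, 10⁻⁵ and 10⁻⁶ M), each range as five 10-fold dilutions. GI₅₀ (also TGI and LC₅₀) derived from the concentration-response curves, reported as averaged values per cell line (negative log₁₀).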

U-251 = experiment: Growth inhibition of human U251 cells; procedure, shortened: as §2
XF498 = experiment: Growth inhibition of human XF498 cells; procedure, shortened: as §2
LOX IMVI = experiment: Growth inhibition of human LOXIMVI cells; procedure, shortened: as §1
Malme-3M = experiment: Growth inhibition of human MALME-3M cells; procedure, shortened: as §1
M14 = experiment: Growth inhibition of human M14 cells; procedure, shortened: as §1
M19-MEL = experiment: Growth inhibition of human M19-MEL cells; procedure, shortened: as §1
SK-MEL-2 = experiment: Growth inhibition of human SK-MEL-2 cells; procedure, shortened: as §1
SK-MEL-28 = experiment: Growth inhibition of human SK-MEL-28 cells; procedure, shortened: as §1
SK-MEL-5 = experiment: Growth inhibition of human SK-MEL-5 cells; procedure, shortened: as §1
UACC-257 = experiment: Growth inhibition of human UACC257 cells; procedure, shortened: as §2
UACC-62 = experiment: Growth inhibition of human UACC62 cells; procedure, shortened: as §2
IGROV-1 = experiment: Growth inhibition of human IGROV1 cells; procedure, shortened: as §1
OVCAR-3 = experiment: Growth inhibition of human OVCAR-3 cells; procedure, shortened: as §1
OVCAR-4 = experiment: Growth inhibition of human OVCAR4 cells; procedure, shortened: as §1
OVCAR-5 = experiment: Growth inhibition of human OVCAR5 cells; procedure, shortened: as §1
OVCAR-8 = experiment: Growth inhibition of human OVCAR8 cells; procedure, shortened: as §1
SK-OV-3 = experiment: Growth inhibition of human SKOV3 cells; procedure, shortened: as §1
[1] = Growth inhibition of human 786-O cells; procedure, shortened: as §1
A498 = experiment: Growth inhibition of human A498 cells; procedure, shortened: as §1
ACHN = experiment: Growth inhibition of human ACHN cells; procedure, shortened: as §1
CAKI-1 = experiment: Growth inhibition of human Caki1 cells; procedure, shortened: as §1
RXF 393 = experiment: Growth inhibition of human RXF393 cells; procedure, shortened: as §1
SN12C = experiment: Growth inhibition of human SN12C cells; procedure, shortened: as §1
TK-10 = experiment: Growth inhibition of human TK10 cells; procedure, shortened: as §2
UO-31 = experiment: Growth inhibition of human UO31 cells; procedure, shortened: as §2
P388 = experiment: Growth inhibition of mouse P388 cells; details: read-out: ED50 (the source's name)
[2] = read-out: pLC50 (the source's name) (converted)

Q: With O=C1N[C@H]2[C@H](O)[C@H](O)[C@@H](O)C[C@@H]2c2cc3c(cc21)OCO3 as the compound, how does the TGI (SF-295) read?
A: 0.912 µM

Q: What about the GI50 (SF-539) of the same compound?
A: 0.0603 µM

Q: What about the CC50 (SF-539; [2]) of the same compound?
A: 1.41 µM

Q: And the TGI (SF-539; read-out: pTGI (converted))?
A: 0.282 µM

Q: And the GI50 (SNB-19)?
A: 0.0417 µM

Q: What about the CC50 (SNB-19; [2]) of the same compound?
A: 93.3 µM

Q: And the TGI (SNB-19; read-out: pTGI (converted))?
A: 1 µM

Q: What about the GI50 (SNB-75) of the same compound?
A: 0.0603 µM

Q: What about the CC50 (SNB-75; [2]) of the same compound?
A: 24 µM

Q: And the TGI (SNB-75; read-out: pTGI (converted))?
A: 0.437 µM

Q: What about the GI50 (SNB-78) of the same compound?
A: 0.0871 µM

Q: What about the CC50 (SNB-78; [2]) of the same compound?
A: 83.2 µM

Q: And the TGI (SNB-78; read-out: pTGI (converted))?
A: 0.912 µM

Q: And the GI50 (U-251)?
A: 0.0479 µM

Q: And the CC50 (U-251; [2])?
A: 37.2 µM

Q: What about the TGI (U-251; read-out: pTGI (converted)) of the same compound?
A: 1.29 µM

Q: What about the GI50 (XF498) of the same compound?
A: 0.0813 µM

Q: What about the CC50 (XF498; [2]) of the same compound?
A: 20.9 µM

Q: What about the TGI (XF498; read-out: pTGI (converted)) of the same compound?
A: 0.724 µM

Q: What about the GI50 (LOX IMVI) of the same compound?
A: 0.0331 µM

Q: And the CC50 (LOX IMVI; [2])?
A: 0.708 µM

Q: What about the TGI (LOX IMVI; read-out: pTGI (converted)) of the same compound?
A: 0.158 µM

Q: What about the GI50 (Malme-3M) of the same compound?
A: 0.0759 µM

Q: And the CC50 (Malme-3M; [2])?
A: 8.51 µM

Q: What about the TGI (Malme-3M; read-out: pTGI (converted)) of the same compound?
A: 0.417 µM

Q: And the GI50 (M14)?
A: 0.0646 µM

Q: And the CC50 (M14; [2])?
A: 1.7 µM

Q: What about the TGI (M14; read-out: pTGI (converted)) of the same compound?
A: 0.347 µM

Q: And the GI50 (M19-MEL)?
A: 0.0398 µM

Q: And the CC50 (M19-MEL; [2])?
A: 5.25 µM

Q: And the TGI (M19-MEL; read-out: pTGI (converted))?
A: 0.513 µM

Q: And the GI50 (SK-MEL-2)?
A: 0.038 µM

Q: And the CC50 (SK-MEL-2; [2])?
A: 5.5 µM

Q: And the TGI (SK-MEL-2; read-out: pTGI (converted))?
A: 0.331 µM

Q: And the GI50 (SK-MEL-28)?
A: 0.0813 µM

Q: And the CC50 (SK-MEL-28; [2])?
A: 44.7 µM

Q: And the TGI (SK-MEL-28; read-out: pTGI (converted))?
A: 0.646 µM

Q: What about the GI50 (SK-MEL-5) of the same compound?
A: 0.0457 µM

Q: What about the CC50 (SK-MEL-5; [2]) of the same compound?
A: 1.2 µM

Q: And the TGI (SK-MEL-5; read-out: pTGI (converted))?
A: 0.209 µM

Q: And the GI50 (UACC-257)?
A: 0.141 µM

Q: And the CC50 (UACC-257; [2])?
A: 45.7 µM

Q: What about the TGI (UACC-257; read-out: pTGI (converted)) of the same compound?
A: 1.82 µM

Q: What about the GI50 (UACC-62) of the same compound?
A: 0.1 µM

Q: What about the CC50 (UACC-62; [2]) of the same compound?
A: 11 µM

Q: And the TGI (UACC-62; read-out: pTGI (converted))?
A: 0.562 µM

Q: What about the GI50 (IGROV-1) of the same compound?
A: 0.141 µM

Q: And the CC50 (IGROV-1; [2])?
A: 67.6 µM

Q: And the TGI (IGROV-1; read-out: pTGI (converted))?
A: 1.1 µM

Q: What about the GI50 (OVCAR-3) of the same compound?
A: 0.0832 µM

Q: And the CC50 (OVCAR-3; [2])?
A: 45.7 µM

Q: What about the TGI (OVCAR-3; read-out: pTGI (converted)) of the same compound?
A: 0.501 µM

Q: What about the GI50 (OVCAR-4) of the same compound?
A: 0.0363 µM

Q: And the CC50 (OVCAR-4; [2])?
A: 17 µM

Q: And the TGI (OVCAR-4; read-out: pTGI (converted))?
A: 0.427 µM

Q: And the GI50 (OVCAR-5)?
A: 0.324 µM

Q: What about the CC50 (OVCAR-5; [2]) of the same compound?
A: > 100 µM

Q: What about the TGI (OVCAR-5; read-out: pTGI (converted)) of the same compound?
A: 2.4 µM

Q: And the GI50 (OVCAR-8)?
A: 0.0708 µM

Q: What about the CC50 (OVCAR-8; [2]) of the same compound?
A: 72.4 µM

Q: What about the TGI (OVCAR-8; read-out: pTGI (converted)) of the same compound?
A: 2.29 µM

Q: And the GI50 (SK-OV-3)?
A: 0.0912 µM

Q: What about the CC50 (SK-OV-3; [2]) of the same compound?
A: > 100 µM

Q: And the TGI (SK-OV-3; read-out: pTGI (converted))?
A: 1.1 µM

Q: What about the GI50 ([1]; 786-0) of the same compound?
A: 0.11 µM

Q: What about the CC50 ([1]; 786-0, read-out: pLC50 (the source's name) (converted)) of the same compound?
A: 57.5 µM

Q: What about the TGI ([1]; 786-0, read-out: pTGI (converted)) of the same compound?
A: 2.09 µM

Q: What about the GI50 (A498) of the same compound?
A: 0.229 µM

Q: What about the CC50 (A498; [2]) of the same compound?
A: 9.33 µM

Q: And the TGI (A498; read-out: pTGI (converted))?
A: 1.1 µM

Q: And the GI50 (ACHN)?
A: 0.0813 µM

Q: And the CC50 (ACHN; [2])?
A: 11 µM

Q: What about the TGI (ACHN; read-out: pTGI (converted)) of the same compound?
A: 0.794 µM

Q: What about the GI50 (CAKI-1) of the same compound?
A: 0.191 µM

Q: What about the CC50 (CAKI-1; [2]) of the same compound?
A: > 100 µM

Q: And the TGI (CAKI-1; read-out: pTGI (converted))?
A: 1.41 µM

Q: And the GI50 (RXF 393)?
A: 0.0724 µM

Q: And the CC50 (RXF 393; [2])?
A: 2.51 µM

Q: What about the TGI (RXF 393; read-out: pTGI (converted)) of the same compound?
A: 0.417 µM

Q: And the GI50 (SN12C)?
A: 0.141 µM

Q: What about the CC50 (SN12C; [2]) of the same compound?
A: 18.2 µM

Q: What about the TGI (SN12C; read-out: pTGI (converted)) of the same compound?
A: 1.82 µM

Q: What about the GI50 (TK-10) of the same compound?
A: 0.251 µM

Q: What about the CC50 (TK-10; [2]) of the same compound?
A: > 100 µM

Q: What about the TGI (TK-10; read-out: pTGI (converted)) of the same compound?
A: 1.91 µM

Q: And the GI50 (UO-31)?
A: 0.1 µM

Q: What about the CC50 (UO-31; [2]) of the same compound?
A: 44.7 µM

Q: What about the TGI (UO-31; read-out: pTGI (converted)) of the same compound?
A: 0.955 µM

Q: What about the EC50 (P388) of the same compound?
A: 0.02 µg/mL (≈ 0.0682 µM)
